High-throughput results from PubChem.
In the library only some 2.9% were active in any assay of this set; here they are far more common.
APOBEC3A inh – inhibitors of human APOBEC3A DNA deaminase. P31941. recombinant A3A, FAM/TAMRA ssDNA deamination fluorescence. inhibition, % at 20 µM. 330,000 compounds, 0.41% hits. AID 493011;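 active means at least 40% inhibition at 20 µM here, with at most 30% in a related deaminase screen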
Target sequence (P31941 whole entry, looked up): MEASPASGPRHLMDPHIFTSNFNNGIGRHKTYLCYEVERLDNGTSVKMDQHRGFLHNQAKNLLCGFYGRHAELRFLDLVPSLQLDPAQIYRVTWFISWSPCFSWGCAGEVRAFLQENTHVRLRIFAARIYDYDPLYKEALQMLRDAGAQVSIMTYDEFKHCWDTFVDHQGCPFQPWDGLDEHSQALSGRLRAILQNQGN
NS3 helicase inh – blocks Hepatitis C virus NS3 helicase unwinding | inhibition, % at 10.9 µM | 290,000 compounds, 0.56% hits | AID 1800 | NS3 helicase DNA unwinding, Cy5 molecular beacon fluorescence;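 active means inhibition above the mean of all tested compounds plus 3 SD, set per campaign, cut at about 35% in these data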
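test system = hepatitis C virus NS3 helicase domain fragment enzyme | reagent = annealed dual-labelled DNA beacon duplex, ATP-started | times = 1 h at 25 °C | detection = Cy5 fluorescence, 0 and 60 min reads | read-out basis = percent inhibition from t60/t0 fluorescence ratio | control set = DMSO and thioflavine S | replication = one well per compound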
ABHD5 PLIN5 PPI – inhibitors of human ABHD5-perilipin-5 interaction | Split G. princeps luciferase complementation, luminescence, 4 h | inhibition, % at 4 µM | 360,000 compounds, 0.78% hits;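 active means inhibition above the mean inhibition across every tested compound plus 3 SD, cut at about 22% in these data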
APOBEC3G inh – APOBEC3G (human) deaminase inhibition. Q9HC16. recombinant A3G, ssDNA deamination FAM/TAMRA fluorescence. inhibition, % at 20 µM. 330,000 compounds, 0.28% hits. AID 493012;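 active means inhibition of at least 40% at 20 µM, with no more than 30% in the related APOBEC3A deaminase screen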
PRMT1 FP inh – blocks human protein arginine methyltransferase 1; Q99873; recombinant PRMT1, activity-based probe fluorescence polarization; inhibition, % at 2.79 µM; 370,000 compounds, 1.3% hits; AID 652257;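 active means inhibition above about 21% made by adding two undisclosed values, limit read from the data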
Target sequence (Q99873 whole entry, looked up): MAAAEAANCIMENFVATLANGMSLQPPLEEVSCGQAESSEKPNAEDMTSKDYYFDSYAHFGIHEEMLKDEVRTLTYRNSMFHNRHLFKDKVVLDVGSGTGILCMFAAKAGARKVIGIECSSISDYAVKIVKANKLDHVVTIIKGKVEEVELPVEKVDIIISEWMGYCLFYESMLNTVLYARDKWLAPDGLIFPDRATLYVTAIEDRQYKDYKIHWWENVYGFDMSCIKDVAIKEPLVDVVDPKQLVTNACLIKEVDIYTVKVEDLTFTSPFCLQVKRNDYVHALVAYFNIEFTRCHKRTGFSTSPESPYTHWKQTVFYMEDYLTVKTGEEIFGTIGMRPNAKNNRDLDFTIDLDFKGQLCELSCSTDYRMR
core dimer inh – blocks dimerization of HCV core protein | TR-FRET GST/Flag-core106 dimerization, 1536-well | inhibition, % at 5 µM | 300,000 compounds, 0.33% hits | AID 1899;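 active means inhibition above the mean of all tested compounds plus 3 SD, set per screening campaign, cut at about 45% in these data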
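System: GST/Flag-tagged HCV core106 proteins. Incubation: compound-protein-antibody incubation 4 h at 22.5 °C. Technique: HTRF with 340 nm excitation, 617/671 nm emission. Medium: KF-containing HEPES buffer, pH 7.45, DTT, CHAPS, BSA. Read-out: inhibition (%) from 671 over 617 nm ratio. Also added: Eu(K)-anti-GST 90 ng/mL plus XL665-anti-Flag 1 µg/mL.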
ABHD5-PLIN5 conf – confirmation of human ABHD5-PLIN5 interaction inhibitors. shares compounds with ABHD5 PLIN5 PPI. biochemical ABHD5-PLIN5 interaction, luminescence. inhibition, % at 4 µM. 2,200 compounds, 67% hits. AID 651612; in the data active means inhibition above about 23%
HNF4 split-luc – counter-screen for ABHD5-PLIN5 inhibitors: HNF4 split-luciferase; shares compounds with ABHD5 PLIN5 PPI; HNF4 dimerization, luminescence, biochemical; inhibition, % at 4 µM; 2,200 compounds, 77% hits;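 active means mean inhibition across replicate wells exceeding the computed hit threshold, cut at about 13% in these data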;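 further: light from luciferase halves that rejoin when HNF4 fusion proteins dimerize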
Hits are given with their value; – = inactive; · = no result shown; ! = a repeat was not active.

SMILES	APOBEC3A inh	NS3 helicase inh	ABHD5 PLIN5 PPI	APOBEC3G inh	PRMT1 FP inh	core dimer inh	ABHD5-PLIN5 conf	HNF4 split-luc
Cc1ccc(CN2C(=O)C(=O)c3cc(C)ccc32)cc1	–	·	30.3	–	–	·	24.9	43.1
COc1ccc([C@H]2N[C@]3(CCCN(Cc4ccco4)C3=O)[C@H]3C(=O)N(Cc4ccccc4)C(=O)[C@@H]23)cc1	·	·	–	·	–	·	·	·
Cn1c(=O)c(=O)n(C)c2cc([N+](=O)[O-])c([N+](=O)[O-])cc21	–	–	100	–	–	–	–	–
COc1ccc(OC)c(NC(=O)c2nc(S(=O)(=O)Cc3ccccc3)ncc2Cl)c1	–	–	49.9	–	–	–	92.6	87.0
Oc1c(Br)cc(/C=N/Nc2ccc(Cl)nn2)cc1Br	–	–	–	–	–	–	·	·
Cc1ccc(N2C(=O)/C(=C/c3ccco3)SC2=S)cc1	–	–	–	–	–	–	·	·
Cc1cc(C)c(NC(=O)CN2CCN3CCCC3C2)c(C)c1 (centres undefined)	–	–	32!	–	–	–	33	–
COc1cccc(C2=NC(C)(C)NC(c3ccccc3O)C2)c1 (centres undefined)	–	–	57	–	–	–	73	72
COc1cc(/C=C2/CC/C(=C/c3ccc(O)c(OC)c3)C2=O)ccc1O	–	–	24	–	–	–	26	32
CCN(C(=O)COC(=O)/C=C/c1ccc(OC)c(OC)c1)c1c(N)n(Cc2ccccc2)c(=O)[nH]c1=O	·	·	–	·	–	·	·	·
O=C(/C=C/c1ccnc2ccccc12)c1cccs1	–	–	63.0	–	–	–	91.7	91.8
O=C(c1ccc(=O)[nH]c1)N(c1ccccc1)C(CCc1ccccc1)c1nc2ccccc2[nH]1 (centres undefined)	·	·	–	·	–	·	·	·
Cc1cc(C)c2cc(C#N)c(SCC(=O)NCc3ccco3)nc2c1	–	–	34.9	–	–	–	66.4	73.5
COc1ccc(NCc2nc3ccccc3n2CCOc2ccccc2)cc1	–	–	29.3	–	–	–	–	–
O=C(O)c1cc(C(=O)O)cc(N2C(=O)c3ccccc3C2=O)c1	·	·	·	·	–	·	·	·
Cc1ccc(C(=O)CSc2nc3cc(S(=O)(=O)N4CCOCC4)ccc3o2)cc1	–	–	–	–	–	–	·	·
CCOC(=O)/C(=C\c1ccc(N2CCC(c3ccccc3)=N2)cc1)C(C)=O	·	·	–	·	–	·	·	·
Cc1nn(C)cc1NC(=O)CCSc1nc(-c2ccco2)cc(C(F)(F)F)n1	–	–	88	–	–	–	–	–
Cc1ccc(NC(=O)C2CCN(S(=O)(=O)c3cc([N+](=O)[O-])ccc3Cl)CC2)nc1	–	·	–	–	–	·	·	·
Nc1ccn([C@@H]2O[C@H](C(=O)N[C@H](Cc3ccccc3)C(=O)NCC(F)(F)F)[C@@H](O)[C@H]2O)c(=O)n1	·	·	·	·	–	·	·	·
OCC1(Cc2cccc(C(F)(F)F)c2)CCN(Cc2cc3ccccc3o2)CC1	–	–	–	–	–	–	·	·
COc1ccc(CC2=CC(=O)c3ccccc3C2=O)cc1	–	–	84.9	–	78.7	–	100.3	107.7
Cc1nnnn1/C(=C\c1ccccc1)C(=O)OCC(=O)Nc1ccc(Cl)cc1F	–	·	68	–	–	–	92	85
Nc1cc(S(=O)(=O)N2CCOCC2)ccc1N1CCCCC1	–	·	–	–	–	·	·	·
CN(C)/N=C/C=C1\CCC/C(=C/c2cccs2)C1=O	–	–	29.9	–	–	–	25.2	28.8
SMILES	APOBEC3A inh	NS3 helicase inh	ABHD5 PLIN5 PPI	APOBEC3G inh	PRMT1 FP inh	core dimer inh	ABHD5-PLIN5 conf	HNF4 split-luc
CN1CCN(CCC(=O)N/N=C/c2cc3c(cc2[N+](=O)[O-])OCO3)CC1	–	–	–	–	–	–	·	·
CCN(c1cccc(C)c1)S(=O)(=O)c1ccc(-n2cccn2)cc1	–	–	–	–	–	–	·	·
CC(=O)OC[C@]12CC[C@H]3[C@@](C)(CC[C@H]4C(C)(C)CCC[C@]34C)[C@@H]1CC(C1=CC(=O)OC1O)O2 (some centres undefined)	·	·	100	·	–	·	103	103
CCOC(=O)C1(C)CCCN1C(=O)c1ccc(OC)c(F)c1 (centres undefined)	·	·	–	·	–	·	·	·
O=C(/C=C/c1ccccc1F)c1cccc([N+](=O)[O-])c1	–	–	70	–	–	–	100	99
CN[C@H](C)C(=O)NC[C@H]1O[C@@H](n2cnc3c(N)ncnc32)[C@H](O)[C@@H]1O	–	·	–	–	·	·	·	·
Cc1ccc(N2C(=O)CCC(C(=O)O)C2c2cccs2)cc1 (centres undefined)	–	–	–	–	–	–	·	·
C#CCCc1cscc1/C=[N+](\[O-])c1ccc(C(=O)OCC)cc1	–	·	–	–	–	·	·	·
CC1=CC(C)(C)Nc2ccc(OC(=O)CN3C(=O)c4ccccc4C3=O)cc21	–	–	66	–	–	–	86	79
O=c1[nH]c(/C=C/c2cccc([N+](=O)[O-])c2)c([N+](=O)[O-])c(=O)[nH]1	–	–	25.0	–	–	–	91.3	85.4
C=CCn1c(SCC(=O)NCCOC)nc2scc(-c3ccco3)c2c1=O	–	–	32	–	47	–	42	82
CCCCC[C@@H](C)N1C[C@@H](COCc2ccccc2)Oc2cc(N3CC[C@@H](N(C)C)C3)ccc2S1(=O)=O	·	·	28.1	·	–	·	–	–
O=C(Cc1csc(-c2ccccc2)n1)NCC(=O)Nc1ccc(F)c(F)c1F	–	·	–	–	–	·	·	·
C=CC[n+]1ccc(/C=C2\C=Cc3cc(C)ccc3N2CC)c2ccccc21	·	–	–	·	·	·	·	·
CCOC(=O)C1=C(C)N=c2s/c(=C3\C(=O)Nc4ccccc43)c(=O)n2C1c1ccc2c(c1)OCO2 (centres undefined)	–	–	27	–	–	–	–	–
CN(C)S(=O)(=O)c1ccc(S(=O)(=O)NCc2ccc3c(c2)OCO3)cc1	–	–	–	–	–	–	·	·
Fc1cccc(Cc2c(-c3ccccc3)nc3ccc(Cl)cn23)c1	·	·	–	·	–	·	·	·
O=C(CCNC(=O)c1ccccc1)NNC(=O)c1ccccc1Br	–	·	–	–	–	·	·	·
O=C(C=Cc1ccccn1)c1ccccc1	·	·	79.0	·	–	·	92.8	103.0
COc1cccc(C2CC(c3ccccc3Cl)Nc3nc(N)nn32)c1 (centres undefined)	–	–	23.5	–	–	–	–	–
COc1ccccc1-c1cc(C(F)(F)F)nc(S(=O)(=O)CCCC(=O)Nc2cccnc2Cl)n1	·	–	31.6	·	–	·	51.0	68.7
COc1cc(/C=C/C(=O)c2ccc3c(c2)OCCO3)cc(Br)c1OCC(=O)N(C)C	–	–	40	–	–	–	74	73
COc1cc(C(=O)N2CCN(S(=O)(=O)c3ccc(Cl)cc3)CC2)ccc1OCC(=O)N1CCOCC1	·	·	–	·	–	·	·	·
CCc1ccc(C2C(C#N)=C(N)SC(N)=C2C#N)cc1	–	–	–	–	–	–	·	·
Cc1cccc(CS(=O)(=O)c2ncc(Cl)c(C(=O)NCc3ccccc3)n2)c1	–	–	34.2	–	23.9	–	92.3	105.7
COc1ccc(C(=O)C[n+]2ccc3c(c2)nc(-c2cc(OC)c(OC)cc2OC)n3C)cc1	–	–	–	–	–	–	·	·
N=C1S/C(=C\c2ccco2)C(=O)N1c1nccs1	–	–	–	–	–	–	·	·
